Screening results (PubChem BioAssay)
Cneo AK release = causes C. neoformans cell lysis; adenylate kinase release luminescence, 4 h; normalised: neutral wells 0, clomiphene wells 100; lysis activity, % at 15 µM; 0.2% of 360,000 active; AID 651654;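 active = mean lysis activity across replicates of at least 80%, whatever share of replicates individually reach that level; inactive = mean lysis activity below 80%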
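Schedule: static 4 h at 37 °C with compound, 1 h detection; system: C. neoformans cells; benchmarks: Clomiphene as positive control; buffer or medium: fresh YPD medium; measure: luminescence rise reflecting yeast cell lysis; measured by: luminescent adenylate kinase detection reagent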
CFTR F508del cor = CFTR F508del correction in bronchial cells; CFBE cells, YFP halide quenching; stimulated with forskolin plus potentiator P3; % fluorescence drop versus neutral controls; activity (quench increase), % at 7.58 µM; 0.36% of 350,000 active; AID 720511;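 active = mean added fluorescence quench of at least 8% versus neutral control, with both replicates also reaching 8%; inconclusive = only one of the mean or replicate conditions met; inactive = mean below 8% and not both replicates reaching 8%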;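 note: cells transiently co-express mutant CFTR-F508del with the halide-sensitive YFP; corrector assay measuring rescue of mutant channel to the surface after 24 h compound exposure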
INS-1E GSIS act = GLuc luminescence reporter in INS-1E cells, primary screen for activators of glucose-dependent secretion of insulin; AID 743287; INS-1E GLuc reporter insulin secretion, 2-3 h; activation, % at 16.6 µM; 0.61% of 370,000 active;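 active = lowest replicate activation of at least 40%, so every replicate reaches that level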;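 note: 0% = median of neutral control wells and 100% = median of IBMX positive control wells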
HIV Env fusion = blocks HIV Env-driven cell-cell fusion. inhibition, % at 12.3 µM. HeLa-JRFL Env/CEM21 cell fusion, luciferase. AID 651610. 1.1% of 360,000 active;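 active = mean replicate inhibition score of at least 50 and every replicate individually at or above 50; inconclusive = only one of the two criteria met; inactive = mean below 50 and not all replicates reaching 50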;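 note: 0% = plate neutral controls and 100% = maraviroc near 300 nM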
rRNA inh HTS = inhibits bacterial ribosomal RNA function over humanized ribosomes; E. coli WT GFP vs humanized-ribosome RFP mutants, fluorescence, 24 h; hits give low values; DMSO median 0, no signal -100; GFP signal change (wild-type ribosome), % (no concentration beside the values); 1.6% of 350,000 active;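 active = significant combined selectivity score with lowered wild-type GFP, culture density cut under 30%, mutant RFP and density less affected; inactive = any of these conditions unmet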
miR122 inh = inhibitors of miR-122 in Huh7 cells. Huh7 miR-122 Renilla luciferase sensor, 48 h; neutral wells = 0, positive control = 100. activation (reporter increase), % at 12.5 µM. 0.3% of 340,000 active. AID 602342;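 active = mean replicate activation score at least 90 and every replicate individually at or above 90; inconclusive = only one of the two criteria met; inactive = neither criterion met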;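 note: higher luciferase means less miR-122 activity so hits act as miR-122 inhibitors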
AID977621 = wild-type E. coli growth inhibition versus H69 humanized strain – H69 mutant RFP, wild-type GFP, cherry-pick, dose response; 1,900 tested, under 10 active; fluorescence, 24 h; activity change, negative = inhibition at 50 µM; shares compounds with rRNA inh HTS; AID 977621;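 active = Wild-type ribosome reporter drop at least double the humanized mutant ribosome reporter drop, growth loss under a set limit; inconclusive = no clear call, values can overlap the other calls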;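 note: wild-type GFP and H69 mutant RFP strains grown together 50/50 in each well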
AID977628 = growth of wild-type and h24-humanized E. coli strains – h24 mutant RFP vs wild-type GFP, cherry-pick, dose response. shares compounds with rRNA inh HTS. E. coli WT GFP strain growth, fluorescence, 24 h. activity change, negative = inhibition at 50 µM. 1,900 tested, under 10 active;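 active = compound lowering the normal-ribosome reporter at least twice as much as the humanized-ribosome reporter, growth loss under a set limit; inconclusive = no clear call, values can overlap the other calls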;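 note: wild-type GFP and h24 humanized RFP strains co-cultured 1 to 1 per well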
Starred values were filed as active, the others as inactive; ? = inconclusive; nt = no result shown; ! = a repeat was not active; [ ] = another dose, or the depositor's remark. A selection: hits, their analogues and other compounds. The true share with any hit is near 3.1%.

SMILES	Cneo AK release	CFTR F508del cor	INS-1E GSIS act	HIV Env fusion	rRNA inh HTS	miR122 inh	AID977621	AID977628
COc1ccc(S(=O)(=O)N(C)C[C@H]2OCCCC[C@@H](C)Oc3ccc(NS(=O)(=O)c4ccc(F)cc4)cc3C(=O)N([C@@H](C)CO)C[C@@H]2C)cc1	-1.3	2.0	1.4	-32.5[16.7 µM]	-0.7	17.9[16.7 µM]	nt	nt
CCC(=O)Nc1ccc2c(c1)C(=O)N(C)C[C@H](OC)[C@@H](C)CN(C(=O)c1ccncc1)[C@@H](C)CO2	0.6	2.2	26.7	15.9[16.7 µM]	4.0	-4.1[16.7 µM]	nt	nt
C[C@H]1CN([C@@H](C)CO)C(=O)c2cccc(NC(=O)c3nc4ccccc4s3)c2O[C@@H]1CN(C)Cc1ccc(Cl)c(Cl)c1	-0.9	-1.4	-12.6	31.0[16.7 µM]	1.6	10.0[16.7 µM]	nt	nt
Cc1ccc(C(=O)Nc2cccc([N+](=O)[O-])c2)cc1S(=O)(=O)Nc1ccc(NC(=O)c2ccccc2)cc1	nt	nt	-14.8	23.7	nt	nt	nt	nt
C[C@@H]1CN([C@H](C)CO)S(=O)(=O)c2ccc(C#CCC3CCCC3)cc2O[C@@H]1CN(C)C	12.6	-2.5	28.6	16.5[16.7 µM]	3.9	-21.0[16.7 µM]	nt	nt
Cc1ccccc1-n1ncc2c1CC(C)(C)CC2NC(=O)CCN1Cc2ccccc2C1=O (centres undefined)	0.8	-1.4	-23.5	-5.3	-23.9*	2.9	-10.7	nt
O=S(=O)(c1ccccc1)N1CCN=C1SCc1ccc(Cl)c(Cl)c1	nt	nt	-29.3	nt	nt	nt	nt	nt
CCSc1nc2sc3c(c2c(=O)n1CC)CC(C)(C)OC3	-2.1	nt	nt	nt	nt	-4.0	nt	nt
O=S(=O)(NOCc1ccc(Cl)cc1)c1ccc(Cl)cc1	-1.0	-2.7	-8.5	4.1	-39.1*	12.9	6.8	-2.72
COc1ccc(C)c2sc(N(CCN(C)C)C(=O)c3ccc(S(=O)(=O)N(C)c4ccccc4)cc3)nc12	3.9	-2.5	nt	-6.7	-11.7*	-3.6	nt	-0.093
CC(=O)Nc1ccc(S(=O)(=O)NCC(=O)OCC(=O)NCc2ccc3c(c2)OCO3)cc1	nt	2.6	nt	22.3	7.6	nt	nt	nt
Cc1ccccc1-c1nc(CS(=O)(=O)CC(=O)N2CCCCC2)c(C)o1	1.1	-1.1	-10.2	8.2	-19.1*	-0.8	-0.963	-6.11
C[C@@H]1CN([C@@H](C)CO)C(=O)c2cc(NS(=O)(=O)c3ccc(F)cc3)ccc2O[C@H]1CN(C)Cc1ccc2c(c1)OCO2	0.6	-3.2	5.2	nt	-2.7	-5.7[16.7 µM]	nt	nt
Cc1ccc(-c2cc[n+](Cc3ccccc3)cc2)cc1	nt	-3.9	-30.6	35.0	-32.0*	nt	-7.76	?
CO[C@@H]1CC[C@H]2CCOc3c(C#N)cccc3C(=O)N(C)C[C@@H](OC)[C@@H](C)C(=O)N(C)C[C@H]1O2	1.5	nt	2.2	5.3[16.7 µM]	-2.5	nt	nt	nt
O=C(Nc1ccc(Cl)cn1)c1ccc([N+](=O)[O-])o1	nt	-2.6	0.2	-7.3	-20.6*	nt	-14.1	-12.3
O=S(=O)(Nc1cccc(-c2ccc(N3CCCCCC3)nn2)c1)c1ccc(F)cc1	-5.5	-0.7	-2.3	-52.9	-21.1*	3.1	nt	?
CCOC(=O)c1cc2nc(-c3ccccc3)cc(C)n2n1	3.0	-2.9	13.3	-34.9	-29.0*	nt	-19.2	?
O=c1[nH]c(C2CCCN(S(=O)(=O)c3ccccc3Cl)C2)nc2c1nnn2Cc1ccc2c(c1)OCCO2 (centres undefined)	3.4	1.4	10.2	11.2	-17.6*	-6.0	-8.77	nt
C[C@H]1CN([C@@H](C)CO)C(=O)c2cc(-c3ccc(C(=O)N(C)C)cc3)cnc2O[C@H]1CN(C)C(=O)c1ccncc1	-1.4	0.3	12.4	-13.5[16.7 µM]	6.1	11.3[16.7 µM]	nt	nt
Cc1cc(C)cc(NS(=O)(=O)c2c(C(=O)N3CCCCCC3)c(C)n(C)c2C)c1	0.8	-1.6	-18.5	0.1	-28.8*	82.9	-5.25	-7.06
COC(=O)C[C@H]1CC[C@@H]2[C@H](COc3ccc(NC(=O)c4cc(F)cc(F)c4)cc3C(=O)N2C)O1	2.2	2.6	-3.3	18.3[16.7 µM]	-2.2	-33.3[16.7 µM]	nt	nt
COCC#Cc1ccc2c(c1)O[C@@H](CN(C)S(=O)(=O)c1cccc(F)c1)[C@@H](C)CN([C@H](C)CO)S2(=O)=O	50.7	1.7	8.5	4.3	-19.7*!	0.6	-21.9	nt
CCn1nc(C)c(Br)c1-c1nc(CS(=O)(=O)c2ccsc2)no1	-1.7	-0.8	31.4	13.3	-34.2*	-3.4	-11.4	?
CCc1nnc(NS(=O)(=O)c2ccc(NC(=O)c3cccc4ccccc34)cc2)s1	-8.6	nt	2.6	5.4	-18.9*	7.5	1.41	?
SMILES	Cneo AK release	CFTR F508del cor	INS-1E GSIS act	HIV Env fusion	rRNA inh HTS	miR122 inh	AID977621	AID977628
COc1ccccc1C(C(C(=O)c1ccccc1)N1CCOCC1)N1CCOCC1 (centres undefined)	-1.0	1.6	1.3	1.2	-14.4*	-9.8	-7.06	?
C=CCNC(=O)c1ccccc1CCc1ccccc1	-3.2	1.8	11.7	17.3	-25.9*	0.2	4.91	-3.38
CC(C)n1nnnc1C1c2ccccc2C(=O)N1CCOc1ccccc1 (centres undefined)	nt	-0.5	22.0	-29.0	-18.2*	nt	-7.51	-16
Cc1ccc(NC(=O)CCNS(=O)(=O)c2cc(Br)cnc2N)cc1Cl	3.1	nt	-13.9	31.8	nt	57.8	nt	nt
COc1ccc(C)c2sc(N(CCN(C)C)C(=O)c3cccc(N4C(=O)CCC4=O)c3)nc12	nt	-2.5	11.9	-6.5	5.4	nt	nt	nt
C[C@@H]1CN([C@@H](C)CO)S(=O)(=O)c2ccc(C#Cc3ccc(F)cc3)cc2O[C@@H]1CN(C)S(=O)(=O)c1ccc(F)cc1	-0.4	1.5	0.4	29.8[16.7 µM]	2.2	30.8[16.7 µM]	nt	nt
NC(=O)c1ccsc1NC(=O)COC(=O)Cc1ccc(F)cc1	-0.2	2.7	nt	4.0	-19.5*	-8.5	?	-1.71
O=C(Nc1ccccc1)N1C[C@@H]2[C@H](c3ccccc31)[C@@H](CO)N2C(=O)c1ccccn1	-1.5	0.2	-0.2	nt	0.3	-12.2[16.7 µM]	nt	nt
COc1ccccc1-c1cn(CC[C@@H]2CC[C@H](NC(=O)CCN3CCCCC3)[C@@H](CO)O2)nn1	2.0	0.7	-4.9	-34.9[16.7 µM]	-0.7	nt	nt	nt
COc1ccc(-c2nc(C3CCCCC3)no2)cc1OC	-9.1	-1.2	4.9	nt	-19.1*	-4.5	-0.859	-16.5
CC1(Cc2ccc(F)cc2)C(=O)Nc2ccc(S(=O)(=O)NC3CCCCC3)cc21 (centres undefined)	-0.8	-1.4	-19.5	45.7	-16.1	63.7	nt	nt
COc1ccc(C(C(=O)NC2CCCC2)N(C(=O)c2ccco2)c2ccc(OC)c(OC)c2)cc1 (centres undefined)	-1.2	nt	nt	-381.5	nt	-4.3	nt	nt
